Measurements published in ChEMBL document CHEMBL3822361, “Novel 1,6-naphthyridin-2(1H)-ones as potential anticancer agents targeting Hsp90” (Eur J Med Chem, 2016).
One block for each molecule: values may come before it. Active and inactive are the calls of the source. The rule behind the calls is not given here.

How the values were obtained:
MDA-MB-468 [1] = assay: Antiproliferative activity against human MDA-MB-468 cells measured after 48 hrs by MTT assay; type: functional, cell-based; settings: MDA-MB-468, 48 h
How it was run: (§1)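 Cells grown in DMEM with 2 mM L-glutamine, penicillin/streptomycin and 5% FBS at 37 °C, 5% CO2; seeded 6000/well in 96-well plates, attached 24 h. Compounds added over a concentration range in DMSO (1% final), 48 h. MTT (2.5 mg/mL in PBS) added for 3.5 h, formazan dissolved in DMSO, OD 570 nm. Growth relative to 1% DMSO; IC50 from separate triplicate experiments.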

MCF7 [2] = assay: Antiproliferative activity against human MCF7 cells measured after 48 hrs by MTT assay; type: functional, cell-based; settings: MCF7, 48 h; how it was run: as §1
MCF7 [3] = assay: Effect on actin level in human MCF7 cells at 1.5 times IC50 measured after 48 hrs by western blot analysis; type: cell-based; settings: mcf7, 48 h
How it was run: (§2)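 Cells seeded in 6-well plates, 24 h at 37 °C, 5% CO2, then exposed 48 h to compound or 17-AAG in DMSO (1% final) or to vehicle. Lysed 2 h on ice in buffer with protease and phosphatase inhibitors, sonicated, protein measured by BCA. Equal protein run on SDS-PAGE, moved to PVDF, primary antibodies overnight at 4 °C, HRP secondary 1 h, ECL chemiluminescence.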

MDA-MB-468 [4] = assay: Effect on actin level in human MDA-MB-468 cells at 1.5 times IC50 measured after 48 hrs by western blot analysis; type: cell-based; settings: mda-mb-468, 48 h; how it was run: as §2
[5] = target: T1, Heat shock protein HSP90 (Homo sapiens) (UniProt P07900+P08238); assay: Inhibition of HSP90 in human MCF-7 cells assessed as ER-alpha protein degradation at 1.5 times IC50 measured after 48 hrs by western blot analysis
[6] = target: T1, Heat shock protein HSP90 (Homo sapiens); assay: Inhibition of HSP90 in human MCF7 cells assessed as ER-alpha protein degradation at 1.5 times IC50 measured after 48 hrs by western blot analysis; type: cell-based; how it was run: as §2
MDA-MB-468 [7] = assay: Induction of apoptosis in human MDA-MB-468 cells at 2 uM measured after 48 hrs by Annexin V-FITC/propidium iodide staining-based flow cytometry; type: functional, cell-based
How it was run: (§3)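 Cells incubated 24 h at 37 °C, 5% CO2, then given compounds in DMSO (1% final) for 48 h. Floating and trypsinized adherent cells pooled, PBS-washed, stained with annexin V-FITC plus propidium iodide in binding buffer, 15 min on ice in the dark. Flow cytometry, ≥10 000 events per sample; annexin V-positive cells scored as apoptotic.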

[8] = target: T1, Heat shock protein HSP90 (Homo sapiens); assay: Inhibition of HSP90 in human MCF7 cells assessed as Raf-1 protein degradation at 1.5 times IC50 measured after 48 hrs by western blot analysis; type: cell-based; how it was run: as §2
MDA-MB-468 [9] = assay: Effect on cell cycle distribution in human MDA-MB-468 cells assessed as accumulation at G2/M-phase at 2 uM measured after 48 hrs by propidium iodide staining-based flow cytometry; type: functional
How it was run: (§4)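 MDA-MB-468 seeded 40,000/well in 24-well plates, 24 h at 37 °C, 5% CO2, then treated 48 h with compounds in DMSO (1% final). Cells trypsinized, washed in PBS, fixed in 70% ethanol, rehydrated in PBS, stained with propidium iodide in PBS. Phase distribution (G1, S, G2/M, polyploid, subG1) read by flow cytometry.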

MCF7 [10] = assay: Effect on HSP90 level in human MCF7 cells at 1.5 times IC50 measured after 48 hrs by western blot analysis; type: cell-based; settings: mcf7, 48 h; how it was run: as §2
MDA-MB-468 [11] = assay: Effect on HSP90 level in human MDA-MB-468 cells at 1.5 times IC50 measured after 48 hrs by western blot analysis; type: cell-based; settings: mda-mb-468, 48 h; how it was run: as §2
[12] = target: T1, Heat shock protein HSP90 (Homo sapiens); assay: Inhibition of HSP90 in human MDA-MB-468 cells assessed as Raf-1 protein degradation at 1.5 times IC50 measured after 48 hrs by western blot analysis; type: cell-based; how it was run: as §2
[13] = target: T1, Heat shock protein HSP90 (Homo sapiens); assay: Inhibition of HSP90 in human MCF7 cells assessed as induction of prosurvival heat shock response at 1.5 times IC50 measured after 48 hrs by Western blot analysis; type: cell-based; how it was run: as §2
MDA-MB-468 [14] = assay: Induction of apoptosis in human MDA-MB-468 cells assessed as mortality at 15 uM measured after 48 hrs by Annexin V-FITC/propidium iodide staining-based flow cytometry; type: functional; settings: MDA-MB-468, 48 h
How it was run: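 MDA-MB-468 cells seeded in wells, held 24 h at 37 °C in 5% CO2, then exposed to compound in DMSO (1% DMSO final) for 48 h. Floating and trypsinised adherent cells pooled, PBS-washed, stained with annexin V-FITC plus propidium iodide in binding buffer 15 min on ice in the dark. Flow cytometry, ≥10 000 events per sample; annexin V-positive cells scored apoptotic.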

MDA-MB-468 [15] = assay: Cell cycle arrest in human MDA-MB-468 cells at 15 uM measured after 48 hrs by propidium iodide staining-based FACS analysis; type: functional; how it was run: as §4
MDA-MB-468 [16] = assay: Effect on cell cycle in human MDA-MB-468 cells assessed as accumulation at subG1-phase at 15 uM measured after 48 hrs by propidium iodide staining-based FACS analysis; type: functional; how it was run: as §4
MDA-MB-468 [17] = assay: Induction of apoptosis in human MDA-MB-468 cells at 4 uM measured after 48 hrs by Annexin V-FITC/propidium iodide staining-based flow cytometry; type: functional, cell-based; how it was run: as §3
MDA-MB-468 [18] = assay: Effect on cell cycle distribution in human MDA-MB-468 cells assessed as accumulation at G2/M-phase at 4 uM measured after 48 hrs by propidium iodide staining-based flow cytometry; type: functional; how it was run: as §4

SMILES: CN(C)CCNc1cc2c(cn1)cc(NC(=O)c1ccccc1)c(=O)n2C
IC50 (MDA-MB-468 [1]): 18.3 µM
IC50 (MCF7 [2]): 35.1 µM

SMILES: COc1ccc(C(=O)Nc2cc3cnc(NCCN4CCOCC4)cc3n(C)c2=O)cc1
IC50 (MDA-MB-468 [1]): > 100 µM
IC50 (MCF7 [2]): > 100 µM

SMILES: COc1cccc(C(=O)Nc2cc3cnc(NCCN4CCOCC4)cc3n(C)c2=O)c1
IC50 (MDA-MB-468 [1]): > 100 µM
IC50 (MCF7 [2]): > 100 µM

SMILES: Cn1c(=O)c(NC(=O)c2cccc(-c3ccccc3)c2)cc2cnc(N3CCN(CCO)CC3)cc21
Activity (MCF7 [3]): Non-toxic
mortality at 15 µM (MDA-MB-468 [14]): 80%
Activity (MDA-MB-468 [4]): Non-toxic
inhibition [5]: Active
IC50 (MDA-MB-468 [1]): 14.7 µM
inhibition [6]: Active
inhibition [8]: Active
Activity (MDA-MB-468 [15]): inactive
Activity (MDA-MB-468 [16]): Active
Activity (MCF7 [10]): Toxic
inhibition [13]: Active
IC50 (MCF7 [2]): 15.2 µM
Activity (MDA-MB-468 [11]): Toxic
inhibition [12]: Active

SMILES: Cn1c(=O)c(NC(=O)c2ccc(O)cc2)cc2cnc(NCCN3CCOCC3)cc21
IC50 (MDA-MB-468 [1]): > 100 µM
IC50 (MCF7 [2]): > 100 µM

SMILES: CN(C)CCNc1cc2c(cn1)cc(NC(=O)c1ccc(N)cc1)c(=O)n2C
IC50 (MDA-MB-468 [1]): 20.4 µM
IC50 (MCF7 [2]): 55.8 µM

SMILES: Cn1c(=O)c(NC(=O)c2ccc(N)cc2)cc2cnc(NCCN3CCOCC3)cc21
IC50 (MDA-MB-468 [1]): > 100 µM
IC50 (MCF7 [2]): > 100 µM

SMILES: Cn1c(=O)c(NC(=O)c2cc3ccccc3s2)cc2cnc(NCCN3CCOCC3)cc21
IC50 (MDA-MB-468 [1]): > 100 µM
IC50 (MCF7 [2]): > 100 µM

Continued by falling IC50 (MDA-MB-468 [1]), values first:

IC50 (MDA-MB-468 [1]): 17.4 µM
IC50 (MCF7 [2]): 43.2 µM
SMILES: COc1cccc(C(=O)Nc2cc3cnc(NCCN(C)C)cc3n(C)c2=O)c1

IC50 (MDA-MB-468 [1]): 12.6 µM
IC50 (MCF7 [2]): 35.4 µM
SMILES: COc1ccc(C(=O)Nc2cc3cnc(N4CCN(C)CC4)cc3n(C)c2=O)cc1

IC50 (MDA-MB-468 [1]): 12.1 µM
IC50 (MCF7 [2]): 27.4 µM
SMILES: CN(C)CCNc1cc2c(cn1)cc(NC(=O)/C=C/c1ccccc1)c(=O)n2C

IC50 (MDA-MB-468 [1]): 8.36 µM
IC50 (MCF7 [2]): 36.6 µM
SMILES: CN(C)CCNc1cc2c(cn1)cc(NC(=O)c1ccncc1)c(=O)n2C

inhibition [5]: inactive
IC50 (MDA-MB-468 [1]): 3.57 µM
inhibition [6]: inactive
inhibition [8]: inactive
IC50 (MCF7 [2]): 12 µM
inhibition [12]: inactive
SMILES: CN(C)CCNc1cc2c(cn1)cc(NC(=O)c1cc3ccccc3s1)c(=O)n2C
Activity (MCF7 [3]): Non-toxic
Activity (MDA-MB-468 [4]): Non-toxic
Activity (MDA-MB-468 [17]): Active
Activity (MDA-MB-468 [18]): Active
Activity (MCF7 [10]): Non-toxic
Activity (MDA-MB-468 [11]): Non-toxic

inhibition [5]: Active
IC50 (MDA-MB-468 [1]): 1.87 µM
inhibition [6]: Active
inhibition [8]: Active
IC50 (MCF7 [2]): 6 µM
inhibition [12]: Active
SMILES: CCCNc1cc2c(cn1)cc(NC(=O)c1cccc(-c3ccccc3)c1)c(=O)n2C
Activity (MCF7 [3]): Non-toxic
Activity (MDA-MB-468 [4]): Non-toxic
Activity (MDA-MB-468 [7]): inactive
Activity (MDA-MB-468 [9]): Active
Activity (MCF7 [10]): Non-toxic
Activity (MDA-MB-468 [11]): Non-toxic

inhibition [5]: Active
IC50 (MDA-MB-468 [1]): 1.68 µM
inhibition [6]: Active
inhibition [8]: Active
IC50 (MCF7 [2]): 1.93 µM
inhibition [12]: Active
SMILES: CN(C)CCNc1cc2c(cn1)cc(NC(=O)c1cccc(-c3ccccc3)c1)c(=O)n2C
Activity (MCF7 [3]): Non-toxic
Activity (MDA-MB-468 [4]): Non-toxic
Activity (MDA-MB-468 [7]): Active
Activity (MDA-MB-468 [9]): inactive
Activity (MCF7 [10]): Toxic
inhibition [13]: Active
Activity (MDA-MB-468 [11]): Toxic
